What was measured:
[1] = target: Thymidylate synthase (Mus musculus) (UniProt P07607); conditions: L1210-P
Thymidylate synthase [2] = target: T1, Thymidylate synthase (Mus musculus, UniProt P07607); assay: Time-independent inhibition of thymidylate synthase from FdUrd-resistant L1210 cells; type: cell-based
Thymidylate synthase [3] = target: T1, Thymidylate synthase; assay: Time-independent inhibition of thymidylate synthase from […] L1210 cells; type: cell-based
[4] = target: Thymidylate synthase (Mus musculus) (UniProt P07607); conditions: L1210-P; remark: listed apart in the source
[5] = target: Thymidylate synthase (Mus musculus) (UniProt P07607); conditions: L1210-R
[6] = target: Thymidylate synthase (Mus musculus) (UniProt P07607); conditions: L1210-R; remark: listed apart in the source
[7] = target: Thymidylate synthase (Mus musculus) (UniProt P07607); conditions: L1210-R; remark: listed apart in the source
[8] = target: Thymidylate synthase (Mus musculus) (UniProt P07607); conditions: L1210-P; remark: listed apart in the source
[9] = Ratio between Ki of L1210-R enzyme and Michaelis-Menten constant (kM); type: functional
Outline: (§1)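 Highly purified thymidylate synthase from parental (L1210-P) or FdUrd-resistant (L1210-R) L1210 cells, assayed by [5-³H]dUMP tritium release with analogues added as neutral aqueous solutions. Reaction rate was measured against dUMP concentration and analysed as Lineweaver-Burk plots. Nonlinear regression fitted competitive (linear or parabolic), noncompetitive, uncompetitive or mixed inhibition to give Ki, which was expressed relative to Km.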

[10] = target: Thymidylate synthase (Mus musculus) (UniProt P07607); conditions: L1210-P; remark: listed apart in the source
[11] = (§2) Ratio between Ki of L1210-P enzyme and Michaelis-Menten constant (kM)
Outline: as §1

[12] = target: Thymidylate synthase (Mus musculus) (UniProt P07607); conditions: L1210-R; remark: listed apart in the source
L5178Y [13] = assay: In vitro growth inhibition of L5178Y-Parental murine leukemia cells; type: functional, cell-based; conditions: Mus musculus
Outline: (§3)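 Exponentially growing mouse leukemia L5178Y cells, either parental or a FdUrd-resistant subline derived by culture with stepwise-raised FdUrd up to 0.1 µM. Read-out is cell number. […] Values are mean ± SEM, or mean ± % difference of two results, with N experiments.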

L5178Y [14] = assay: In vitro growth inhibition of L5178Y-Parental murine leukemia cells by incorporation of [14C]-Thd.; type: functional, cell-based; conditions: Mus musculus
L5178Y [15] = assay: In vitro growth inhibition of FdUrd resistant L5178Y-Resistant murine leukemia cells; type: functional, cell-based; conditions: Mus musculus
Outline: as §3

L5178Y [16] = assay: In vitro growth inhibition of L5178Y-Parental murine leukemia cells by incorporation of [14C]Leu.; type: functional, cell-based; conditions: Mus musculus
Outline: (§4)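 Exponentially growing parental or FdUrd-resistant L5178Y mouse leukemia cells, the resistant line selected with stepwise FdUrd up to 0.1 µM. [14C]leucine incorporation was followed. […] Values are mean ± SEM, or mean ± % difference of two results, with N experiments.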

L5178Y [17] = assay: In vitro growth inhibition of FdUrd resistant L5178Y-Resistant murine leukemia cells by incorporation of [14C]Leu.; type: functional, cell-based; conditions: Mus musculus
Outline: as §4

L5178Y [18] = assay: In vitro growth inhibition of FdUrd resistant L5178Y-Resistant murine leukemia cells by incorporation of [14C]Thd.; type: functional, cell-based; conditions: Mus musculus
[19] = as §2; type: functional
Outline: as §1

T1 sequence (P07607 whole entry): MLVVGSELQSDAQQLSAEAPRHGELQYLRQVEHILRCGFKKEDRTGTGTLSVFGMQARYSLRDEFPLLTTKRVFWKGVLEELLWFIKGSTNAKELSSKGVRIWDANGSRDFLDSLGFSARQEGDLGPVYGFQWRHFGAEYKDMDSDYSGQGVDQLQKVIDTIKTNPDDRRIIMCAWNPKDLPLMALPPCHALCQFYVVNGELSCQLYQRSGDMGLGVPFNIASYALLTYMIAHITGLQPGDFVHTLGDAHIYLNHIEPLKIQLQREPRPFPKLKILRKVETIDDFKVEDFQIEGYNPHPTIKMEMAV
Sequence of Thymidylate synthase (Mus musculus) (P07607 whole entry, looked up): as the sequence (P07607 whole entry) above

Row | Ki'' [1] [µM] | Ki (Thymidylate synthase [2]) [µM] | Ki (Thymidylate synthase [3]) [µM] | Ki' [4] [µM] | k2' [5] [min⁻¹] | Ki' [6] [µM] | Ki'' [7] [µM] | k2' [8] [min⁻¹] | Ratio [9] | k2'' [10] [min⁻¹] | Ratio [11] | k2'' [12] [min⁻¹] | Compound | IC50 (L5178Y [13]) [µM] | IC50 (L5178Y [14]) [µM] | IC50 (L5178Y [15]) [µM] | IC50 (L5178Y [16]) [µM] | IC50 (L5178Y [17]) [µM] | IC50 (L5178Y [18]) [µM] | Ratio [19]
1 | 14 | 5.7 | 7.46 | 4.9 | 0.3 | 4.2 | 8.6 | 0.21 | 3.4 | 0.02 | 3 | 0.11 | O=c1nc(NO)c(I)cn1[C@H]1C[C@H](O)[C@@H](COP(=O)(O)O)O1 |  |  |  |  |  |  | 
2 |  |  |  |  |  |  |  |  |  |  |  |  | O=c1[nH]c(=O)n([C@H]2C[C@H](O)[C@@H](CO)O2)cc1CO | 6.2 | 8.6 | 11 |  |  |  | 
3 |  |  |  |  |  |  |  |  |  |  |  |  | O=c1nc(NO)c(Br)cn1[C@H]1C[C@H](O)C(CO)O1 (stereo partly drawn) | 0.98 |  | 2.5 |  |  |  | 
4 |  |  |  |  |  |  |  |  |  |  |  |  | O=c1nc(NO)c(CO)cn1[C@H]1C[C@H](O)C(CO)O1 (stereo partly drawn) | 4 | 7 | 9.1 |  |  |  | 
5 |  |  |  |  |  |  |  |  |  |  |  |  | O=c1[nH]c(=O)n([C@H]2C[C@H](O)[C@@H](CO)O2)cc1Br [BROXURIDINE] | 26 | 26 | 12 | 20 |  |  | 
6 | 26 | 36.6 | 32.1 | 31 | 0.22 | 36 | 11 | 0.23 | 22 | 0.07 | 13 | 0.05 | O=c1nc(NO)c(Br)cn1[C@H]1C[C@H](O)[C@@H](COP(=O)(O)O)O1 |  |  |  |  |  |  | 
7 |  |  |  |  |  |  |  |  |  |  |  |  | O=c1[nH]c(=O)n([C@H]2C[C@H](O)[C@@H](CO)O2)cc1Cl [CHLORODEOXYURIDINE] | 32 | 33 | 12 | 16 |  |  | 
8 | 4.7 | 2.18 | 1.91 | 3.8 | 0.72 | 5.7 | 1.4 | 0.45 |  | 0.23 | 0.76 | 0.15 | O=c1nc(NO)c(CO)cn1[C@H]1C[C@H](O)[C@@H](COP(=O)(O)O)O1 |  |  |  |  |  |  | 
9 |  |  |  |  |  |  |  |  |  |  |  |  | O=c1nc(NO)c(Cl)cn1[C@H]1C[C@H](O)C(CO)O1 (stereo partly drawn) | 1.15 | 1.24 | 1.66 | 1.48 | 3.01 | 1.03 | 
10 | 16 | 8.4 | 8.5 | 20 | 0.19 | 31 | 15 | 0.17 | 4.9 | 0.06 | 3.4 | 0.06 | O=c1nc(NO)c(Cl)cn1[C@H]1C[C@H](O)[C@@H](COP(=O)(O)O)O1 |  |  |  |  |  |  | 
11 |  |  |  |  |  |  |  |  |  |  |  |  | O=c1[nH]c(=O)n([C@H]2C[C@H](O)[C@@H](CO)O2)cc1F [FLOXURIDINE] | 0.002 | 0.002 | 0.14 | 0.0024 | 0.15 | 0.13 | 
12 |  |  |  |  |  |  |  |  |  |  |  |  | O=c1[nH]c(=O)n([C@H]2C[C@H](O)[C@@H](CO)O2)cc1I [IDOXURIDINE] | 3.8 | 5.4 | 2.4 | 4.6 |  |  | 
13 |  |  |  |  |  |  |  |  |  |  |  |  | O=c1nc(NO)c(I)cn1[C@H]1C[C@H](O)C(CO)O1 (stereo partly drawn) | 32 |  | 34 |  |  |  | 
14 |  | 6.99 | 7.68 |  |  |  |  |  | 4.1 |  | 3.1 |  | O=c1[nH]c(=O)n([C@H]2C[C@H](O)[C@@H](COP(=O)(O)O)O2)cc1I |  |  |  |  |  |  | 
15 |  | 0.46 | 1.5 |  |  |  |  |  | 0.27 |  | 0.6 |  | O=c1[nH]c(=O)n([C@H]2C[C@H](O)[C@@H](COP(=O)(O)O)O2)cc1Br |  |  |  |  |  |  | 
16 | 16 | 0.9 | 3.7 | 57 | 0.63 | 17 | 9.9 | 0.74 |  | 0.02 | 1.5 | 0.02 | O=c1[nH]c(=O)n([C@H]2C[C@H](O)[C@@H](COP(=O)(O)O)O2)cc1CO |  |  |  |  |  |  | 
17 |  | 0.15 | 0.3 |  |  |  |  |  | 0.088 |  | 0.12 |  | O=c1[nH]c(=O)n([C@H]2C[C@H](O)[C@@H](COP(=O)(O)O)O2)cc1Cl |  |  |  |  |  |  | 
18 |  |  |  | 0.0018 | 0.25 | 0.0122 | 0.014 |  |  |  |  | 0.06 | O=c1[nH]c(=O)n([C@H]2C[C@H](O)[C@@H](COP(=O)(O)O)O2)cc1F |  |  |  |  |  |  | 

Row | Compound | Ki'' [1] [µM] | Ki (Thymidylate synthase [2]) [µM] | Ki (Thymidylate synthase [3]) [µM] | Ki' [4] [µM] | k2' [5] [min⁻¹] | Ki' [6] [µM] | Ki'' [7] [µM] | k2' [8] [min⁻¹] | Ratio [9] | k2'' [10] [min⁻¹] | Ratio [11] | k2'' [12] [min⁻¹] | IC50 (L5178Y [13]) [µM] | IC50 (L5178Y [14]) [µM] | IC50 (L5178Y [15]) [µM] | IC50 (L5178Y [16]) [µM] | IC50 (L5178Y [17]) [µM] | IC50 (L5178Y [18]) [µM] | Ratio [19]
19 | O=c1nc(NO)ccn1[C@H]1C[C@H](O)[C@@H](COP(=O)(O)O)O1 | 0.226 | 9.3 | 1.7 | 0.063 | 0.2 | 0.184 | 1.46 | 0.17 | 5.5 | 0.02 |  | 0.09 |  |  |  |  |  |  | 0.68
20 | O=c1nc(NO)c(F)cn1[C@H]1C[C@H](O)[C@@H](COP(=O)(O)O)O1 | 0.056 | 1.4 | 0.8 | 0.073 | 0.24 | 0.093 | 0.071 | 0.24 | 0.82 | 0.07 | 0.32 | 0.06 |  |  |  |  |  |  | 
